Screens: PubChem, several laboratories
MT stabilizer: microtubule stabilization, imaging screen; HeLa tubulin immunostaining HCS, 24 h; share of cells brighter than vehicle mean+2SD; % tubulin-high responders, % at 10 µM; 200,000 compounds, 0.83% hits;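 active means plate Z-score above 3 for both tubulin-high and condensed-nucleus cell shares, with cell loss under 80%, at 10 µM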;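 further: anti alpha tubulin signal scored within the nucleus-defined area of each cell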
Dynein cargo inh: dynein cargo transport inhibition | 3617.4 mouse cells, GR-EGFP nuclear translocation imaging; test concentration mostly 20 µM; stimulated with dexamethasone, 1 µM; hits give low values | z-score, hits read low | 220,000 compounds, 0.47% hits | AID 1381;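 active means plate z-score of nuclear minus cytoplasmic receptor signal below a set negative limit, without overly bright fluorescence or cell loss, cut at about -3.5 in these data, passing the limit was not always enough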;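 further: z-score of nuclear minus cytoplasmic ring GR-EGFP intensity difference per well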
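Also added: dexamethasone, 1.0 µM final. Medium: tet-free, stripped-serum medium. Detection: fixed, Hoechst-stained cells imaged at 10x for EGFP. Read-out: nuclear-to-cytoplasmic GR-EGFP distribution per well. Times: induction 48 h, compound 1 h, agonist 30 min.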
Hsp70 activator: switches on Hsp70 transcription. HeLa Hsp70 promoter luciferase reporter, luminescence; scaled: vehicle 0, proteasome-inhibitor control 100%. activation, % at 10 µM. 200,000 compounds, 0.04% hits. AID 1203;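 active means activation above the mean across all tested compounds plus 3 SD, cutoff set per campaign, cut at about 5.5% in these data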;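 further: 100% = MG132 at 30 µM as the positive control and 0% = DMSO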
bCat nuc transl: beta-catenin nuclear translocation modulation. HeLa beta-catenin nuclear translocation, immunofluorescence imaging. nuclear translocation activity, % at 5 µM. 190,000 compounds, 0.3% hits. AID 1665;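 active means nuclear translocation activity above 50% at 5 µM, with a well cell count of 50 or more; inconclusive means wells under 50 cells across six images, flagged as toxic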;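 further: per-cell ratio of nuclear to cytoplasmic median beta-catenin stain intensity; plate controls were DMSO negative control for no effect and GSK-3 inhibitor IX positive control for full effect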
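Read-out: Nuclear/cytoplasmic beta-catenin signal ratio, % activation | Assay system: Human HeLa cell line | Times: 24 h compound exposure at 37°C, 5% CO2 | Signal: Fluorescence imaging of beta-catenin antibody stain plus DAPI | Dosing: 5 µM primary, 0.02–20 µM confirmation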
Autophagy mod: autophagy modulation, high-content screen; MEF GFP-LC3 puncta imaging; test concentration mostly 10 µM; calls only at 10 µM (by protocol); 190,000 compounds, 0.98% hits; AID 463193;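 active means percentage of spot-positive cells more than 3 SD above its plate mean, without a fluorescence outlier flag or 80% toxicity; inconclusive means no clear call, values can overlap the other calls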;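 further: spot-positive cell cutoff set from DMSO-treated cells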
* hit, by the source's call; i = inactive; u = inconclusive; x = not tested or not shown; + = active, no number. Most compounds without a hit are left out; they make up all but 2.1% or so of the library.

SMILES	MT stabilizer	Dynein cargo inh	Hsp70 activator	bCat nuc transl	Autophagy mod
CCN(C(=O)CN1CC(C)OC(C)C1)c1c(N)n(Cc2ccccc2)c(=O)[nH]c1=O (stereo not drawn)	1.7	0.239	0.1	-0.5	i
Cc1nc(NC(=O)c2ccc(Cl)cc2)sc1Cc1ccc2c(c1)OCO2	13.1*	1.12	0.0	x	i
Cc1cccc(OCC(O)CN2C(C)(C)CC(O)CC2(C)C)c1 (stereo not drawn)	3.6	-0.708	-0.4	-1.1	+
Cc1ccccc1C(=O)c1c[nH]c(C(=O)N2CCN(c3ccccc3F)CC2)c1	7.8	1.33	-0.3	-2.2	i
Cc1cccc(NC(=O)c2cccc3c2-c2ccccc2C3=O)n1	1.7	-0.37	-0.1	0.0	i
CCN(CC)S(=O)(=O)c1ccc2oc(C(=O)Nc3ccc(OC)cc3OC)c(C)c2c1	7.6	0.571	0.2	-0.5	i
O=C(N/N=C/c1ccccc1O)C(=O)Nc1ccccn1	3.3	1.15	-0.3	1.4	i
Cc1ccc2nc(C3CCCN3Cc3nc(CCC(C)C)no3)[nH]c2c1 (stereo not drawn)	3.1	-0.413	-0.1	-2.0	i
N=c1c2c(-c3ccccc3)c(-c3ccccc3)n(Cc3ccccc3)c2ncn1CCO	2.7	1.76	-0.1	-1.4	+
Cc1ccc2c(c1)NC(=O)C(CC(=O)NCCCN1CCN(c3cc(C)ccc3C)CC1)O2 (stereo not drawn)	6.8	-0.505	-0.1	x	+
CN1c2ccccc2C(C)(C)[C@]12C=Cc1cc(O)ccc1O2	30.6*	-0.257	0.0	0.4	i
COc1cc(/C=N/NC(=O)c2[nH]nc3c2CCc2ccccc2-3)ccc1O	23.8*	0.747	-0.2	33.5	i
Cn1nnc2cc(C(=O)Nc3ccc4ccccc4c3)ccc21	1.1	-0.687	0.1	-0.5	i
CCOC(=O)c1c(Nc2ccc(Cl)cc2)sc(/C=C2\C=Nc3ccccc32)c1O	2.3	-1.09	-0.3	-1.4	+
Cc1c(C(=O)OCc2ccccc2)[nH]c2c1C(=O)CC(c1ccco1)C2 (stereo not drawn)	6.8	-1.78	0.5	119.8*	i
O=C1CC(c2ccccc2)CC2=C1CN(C1CCCCC1)CN2 (stereo not drawn)	50.8*	-0.265	0.0	-4.4	i
Cc1cc(C)n(Cc2ccc(F)cc2)c(=O)c1C#N	3.6	0.31	-0.3	1.2	i
COc1cc(NC(=O)COc2ccc(Cl)cc2)ccc1NC(=O)C(C)C	x	-0.508	x	0.8	x
Cn1c(SCC(=O)NNC(=O)Cc2ccccc2)nc2ccccc2c1=O	2.2	0.034	-0.2	-4.6	i
O=c1oc2ccccc2cc1-c1nnc(NCc2ccco2)s1	20.1*	1.86	-0.2	x	i
Cc1ccc(C(=O)c2cc([N+](=O)[O-])ccc2N2CCCCC2)cc1C	4.2	0.385	-0.4	77.9*	i
COC(=O)c1ccccc1Sc1ncnc2onc(C)c12	2.1	-2.28	0.1	-4.1	i
Cc1cc2nc(CS(=O)(=O)c3ccccc3)cc(=O)n2[nH]1	2.1	-0.503	-0.3	-1.1	i
CSc1ccc(CN2CCN(CC=C(C)C)C(CCO)C2)cc1 (stereo not drawn)	5.7	-0.435	-0.1	0.2	i
CCN(CC)CCCNC(=O)c1sc2nc(-c3ccc(F)cc3)cn2c1C	3.3	0.772	0.0	x	+
SMILES	MT stabilizer	Dynein cargo inh	Hsp70 activator	bCat nuc transl	Autophagy mod
COC(=O)c1c(C)oc2ccc(N(C(=O)c3ccncc3)S(=O)(=O)c3ccc(C)cc3)cc12	12.8	-0.59	-0.1	162.2*	i
O=C(CN1CCN(S(=O)(=O)c2ccc(Br)cc2)CC1)N/N=C/c1ccc(Cl)c([N+](=O)[O-])c1	12.7*	-1.2	-0.3	-0.1	i
Cc1cc(C)cc(N(CCC(=O)Nc2nnc(C3CC3)s2)S(=O)(=O)c2ccc(Cl)cc2)c1	19.0*	-0.207	-0.1	-1.8	i
Cc1nc(-c2ccccc2)sc1C(=O)NN	7.4	-0.214	0.2	0.4	i
CCc1ccc(NC(=O)/C(C#N)=C/c2cc3ccc(C)cc3nc2N2CCOCC2)cc1	3.3	-0.362	-0.2	x	+
CCCc1cc(-c2[nH]ncc2-c2ccc3c(c2)OCCCO3)c(O)cc1OC	47.0*	-0.311	-0.3	2.8	i
COc1cc(C2C3=C(Nc4nc(N)[nH]c(=O)c42)c2ccccc2C3=O)ccc1O (stereo not drawn)	x	0.0807	x	-1.0	x
Cn1c(=O)c(NC2CCCCC2)c2c3c(cccc31)C(=O)c1ccccc1-2	4.0	-6.06	-0.4	-1.5	u
O=C1N=C(N2CCOCC2)S/C1=C\c1ccc(-c2ccccc2Cl)o1	7.6	2.87	-0.2	-1.1	+
COc1ccc(C(=O)/C=C/c2ccc(OC)c(O)c2)c(F)c1	7.2	0.0343	0.0	1.0	i
Cc1ccc(C(=O)c2cc([N+](=O)[O-])ccc2N2CCOCC2)c(C)c1	6.5	-0.397	0.0	134.7*	i
CCOc1ccccc1C(=O)Nc1ccsc1C(=O)OC	27.9*	-0.0845	-0.1	57.0*	i
Cc1cccc(C(C)C)c1NC(=O)C1CN(S(=O)(=O)c2ccccc2)CCN1S(=O)(=O)c1ccccc1 (stereo not drawn)	3.8	-0.466	-0.3	0.5	i
Cc1cccc(OCc2n[nH]c(=S)n2C2CCCCC2)c1	32.0*	0.363	-0.1	1.7	i
O=C(Nc1ccc2c(c1)CCC2)c1cnn2c1NC(c1ccco1)CC2C(F)(F)F (stereo not drawn)	3.5	-0.258	-0.2	-0.2	+
Cc1ccc(CN2CCN(Cc3ccc(Oc4ncccn4)cc3)CC2CCO)cc1 (stereo not drawn)	1.5	-0.169	-0.6	0.0	i
CCN1/C(=C/c2ccc3cc(C)ccc3[n+]2C)Sc2ccc3sccc3c21	77.4*	7.83	-0.5	x	+
O=C(c1cccs1)N(Cc1ccco1)c1nc(-c2ccc(F)cc2)cs1	2.9	-0.28	-0.1	x	i
NC(=O)N=Nc1c(O)[nH]c2ccc([N+](=O)[O-])cc12	x	0.258	x	-1.2	x
Cc1cc(=O)n2cccc(O)c2n1	3.6	-1.03	-0.1	2.9	i
Cc1noc(C)c1-c1nc(CS(=O)(=O)c2ccccc2)no1	x	-1.18	x	-3.9	x
COC(=O)CN1C(=O)C(O)(CC(=O)c2ccc(C)o2)c2ccccc21 (stereo not drawn)	3.1	-0.866	-0.2	0.3	i
C=CCn1cnc2c(c1=O)c1nc3ccccc3nc1n2/N=C/c1cccc(OC)c1OC	x	x	x	-6.3	x
CCN(CC(=O)Nc1ccccc1OC)CC(=O)Nc1ccccc1-c1ccccc1	20.0*	0.616	-0.2	-1.7	i
Brc1ccc(CSc2nnc(-c3ccccn3)n2Cc2ccco2)cc1	30.5	-0.91	-0.6	100.1*	i
COCCNC(=O)CN(C(=O)Cn1nnc2ccccc21)c1cccc(C)c1C	4.3	-0.336	-0.4	0.1	i
COc1ccc(Cn2cc(C(=O)c3ccccc3)c(=O)c3cc(OC)ccc32)cc1	23.3	-0.507	-0.1	-1.7	i
